According to ChEMBL document CHEMBL1123505, “Synthesis, structure, and antitumor activity of N-salicyloyl-N'-(2-furylthiocarbonyl)hydrazine and its copper(II) complex” (1986):

Assays:
Format in all cases: functional
Mus musculus [1] = test: Antitumor activity expressed as mean life span of nonsurvivors in days (T/C) was tested against fibrosarcoma at the dosage of 50 mg/kg (ip); 45/27
Outline: (§1)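 On day 3 after transplantation they received a single ip or sc dose of compound freshly suspended in 0.89% saline. Saline-injected controls were used, with 5–10 mice per group. Mean life span of treated nonsurvivors is shown against untreated controls, excluding mice surviving ≥6 months.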

Mus musculus [2] = test: Antitumor activity against fibrosarcoma infected mice at the dosage of 25 mg/kg (ip) and expressed as no. of mice injected; T/C= 10/10
Mus musculus [3] = test: Antitumor activity expressed as mean life span of nonsurvivors in days (T/C) was tested against fibrosarcoma at the dosage of 10 mg/kg (ip); 38/26; outline: as §1
Mus musculus [4] = test: Antitumor activity against Dalton's lymphoma infected mice at the dosage of 10 mg/kg (ip) and expressed as no. of mice injected; T/C= 5/5
Mus musculus [5] = test: Antitumor activity expressed as average body weight change was tested against fibrosarcoma at the dosage of 10 mg/kg (sc)
Outline: (§2)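 Fibrosarcoma-bearing C₃H/He mice (4 × 10⁶ cells sc) received a single ip or sc dose in 0.89% saline on day three after transplant; controls received saline. The day of injection was taken as day zero. Mice were weighed on alternate days up to 4 weeks. Values are average % weight change from the day of treatment to day 21.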

Mus musculus [6] = test: Antitumor activity expressed as average body weight change was tested against fibrosarcoma at the dosage of 10 mg/kg (Ip); outline: as §2
Mus musculus [7] = test: Antitumor activity expressed as mean life span of nonsurvivors in days (T/C) was tested against Dalton's lymphoma at the dosage of 2 mg/kg (ip); 27/21
Mus musculus [8] = test: Antitumor activity expressed as the no. of mice surviving >6 months was tested against fibrosarcoma at the dosage of 10 mg/kg (ip)
Outline: (§3)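 Fibrosarcoma was established by sc inoculation of 4 × 10⁶ cells in mice. On day 3 they received a single ip or sc injection of compound freshly suspended in 0.89% saline, with 5–10 mice per group. The count is of mice surviving 6 months or more after treatment, scored as tumor-free, with the percentage of the group also given.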

Mus musculus [9] = test: Antitumor activity expressed as %T/C was tested against fibrosarcoma at the dosage of 10 mg/Kg (sc)
Outline: (§4)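 Fibrosarcoma: 4 × 10⁶ cells were given sc to C₃H/He mice, 25–30 g. A single ip or sc dose in 0.89% saline followed on day three, with saline-injected controls. Mean life span of nonsurvivors excludes mice surviving 6 months or more, which were counted as tumour-free. T/C% is treated mean survival, excluding tumour-free survivors, divided by untreated mean life span ×100.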

Mus musculus [10] = test: Antitumor activity expressed as mean life span of nonsurvivors in days (T/C) was tested against fibrosarcoma at the dosage of 10 mg/kg (sc); 37/27; outline: as §1
Mus musculus [11] = test: Antitumor activity against Dalton's lymphoma infected mice at the dosage of 25 mg/kg (ip) and expressed as no. of mice injected; T/C= 5/5
Mus musculus [12] = test: Antitumor activity expressed as the no. of mice surviving >6 months was tested against fibrosarcoma at the dosage of 50 mg/kg (ip); outline: as §3
Mus musculus [13] = test: Antitumor activity against Dalton's lymphoma infected mice at the dosage of 2 mg/kg (ip) and expressed as no. of mice injected; T/C= 5/5
Mus musculus [14] = test: Antitumor activity expressed as %T/C was tested against fibrosarcoma at the dosage of 5 mg/Kg (ip); outline: as §4
Mus musculus [15] = test: Antitumor activity against fibrosarcoma infected mice at the dosage of 10 mg/kg (sc) and expressed as no. of mice injected; T/C= 8/7
Mus musculus [16] = test: Antitumor activity expressed as average body weight change was tested against fibrosarcoma at the dosage of 25 mg/kg (Ip); outline: as §2
Mus musculus [17] = test: Antitumor activity expressed as mean life span of nonsurvivors in days (T/C) was tested against Dalton's lymphoma at the dosage of 25 mg/kg (ip); 41/21
Mus musculus [18] = test: Antitumor activity expressed as average body weight change was tested against fibrosarcoma at the dosage of 25 mg/kg (sc); outline: as §2
Mus musculus [19] = test: Antitumor activity expressed as average body weight change was tested against fibrosarcoma at the dosage of 5 mg/kg (Ip); outline: as §2
Mus musculus [20] = test: Antitumor activity expressed as %T/C was tested against fibrosarcoma at the dosage of 25 mg/Kg (sc); outline: as §4
Mus musculus [21] = test: Antitumor activity expressed as the no. of mice surviving >6 months was tested against fibrosarcoma at the dosage of 5 mg/kg (ip); outline: as §3
Mus musculus [22] = test: Antitumor activity against fibrosarcoma infected mice at the dosage of 25 mg/kg (sc) and expressed as no. of mice injected; T/C= 8/9
Mus musculus [23] = test: Antitumor activity against fibrosarcoma infected mice at the dosage of 10 mg/kg (ip) and expressed as no. of mice injected; T/C= 6/6
Mus musculus [24] = test: Antitumor activity expressed as average body weight change was tested against fibrosarcoma at the dosage of 5 mg/kg (sc); outline: as §2
Mus musculus [25] = test: Antitumor activity expressed as mean life span of nonsurvivors in days (T/C) was tested against fibrosarcoma at the dosage of 5 mg/kg (sc); 36/26; outline: as §1
Mus musculus [26] = test: Antitumor activity expressed as the no. of mice surviving >6 months was tested against fibrosarcoma at the dosage of 25 mg/kg (sc); outline: as §3
Mus musculus [27] = test: Antitumor activity expressed as %T/C was tested against fibrosarcoma at the dosage of 50 mg/Kg (ip); outline: as §4
Mus musculus [28] = test: Antitumor activity expressed as %T/C was tested against fibrosarcoma at the dosage of 5 mg/Kg (sc); outline: as §4
Mus musculus [29] = test: Antitumor activity against fibrosarcoma infected mice at the dosage of 5 mg/kg (ip) and expressed as no. of mice injected; T/C= 8/6
Mus musculus [30] = test: Antitumor activity expressed as average body weight change was tested against fibrosarcoma at the dosage of 50 mg/kg (Ip); outline: as §2
Mus musculus [31] = test: Antitumor activity against fibrosarcoma infected mice at the dosage of 5 mg/kg (sc) and expressed as no. of mice injected; T/C= 7/7
Mus musculus [32] = test: Antitumor activity expressed as mean life span of nonsurvivors in days (T/C) was tested against fibrosarcoma at the dosage of 25 mg/kg (sc); 41/26; outline: as §1
Mus musculus [33] = test: Antitumor activity expressed as mean life span of nonsurvivors in days (T/C) was tested against fibrosarcoma at the dosage of 25 mg/kg (ip); 40/28; outline: as §1
Mus musculus [34] = test: Antitumor activity expressed as mean life span of nonsurvivors in days (T/C) was tested against fibrosarcoma at the dosage of 5 mg/kg (ip); 41/27; outline: as §1
Mus musculus [35] = test: Antitumor activity expressed as the no. of mice surviving >6 months was tested against fibrosarcoma at the dosage of 25 mg/kg (ip); outline: as §3
Mus musculus [36] = test: Antitumor activity expressed as %T/C was tested against Dalton's lymphoma at the dosage of 2 mg/Kg (ip)
Outline: (§5)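 Dalton's lymphoma: 2 × 10⁷ ascites cells were given ip to DbA mice, 18–20 g. A single ip dose in 0.89% saline followed on day two, with saline-injected controls. Mean life span was calculated excluding mice that survived 6 months or more. T/C% is the mean survival of treated mice, excluding tumour-free survivors, divided by the mean life span of untreated mice ×100.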

Mus musculus [37] = test: Antitumor activity expressed as %T/C was tested against fibrosarcoma at the dosage of 10 mg/Kg (ip); outline: as §4
Mus musculus [38] = test: Antitumor activity expressed as mean life span of nonsurvivors in days (T/C) was tested against Dalton's lymphoma at the dosage of 10 mg/kg (ip); 33/21
Mus musculus [39] = test: Antitumor activity expressed as %T/C was tested against Dalton's lymphoma at the dosage of 10 mg/Kg (ip); outline: as §5
Mus musculus [40] = test: Antitumor activity expressed as %T/C was tested against Dalton's lymphoma at the dosage of 25 mg/Kg (ip); outline: as §5
Mus musculus [41] = test: Antitumor activity against fibrosarcoma infected mice at the dosage of 50 mg/kg (ip) and expressed as no. of mice injected; T/C= 8/8
Mus musculus [42] = test: Antitumor activity expressed as %T/C was tested against fibrosarcoma at the dosage of 25 mg/Kg (ip); outline: as §4

**Q.** `O=C(NN=C(S)c1ccco1)c1ccccc1O` was tested. Which T/C (Mus musculus [1]) did it give?
**A.** 45 days

**Q.** What about the T/C (Mus musculus [2]) of the same compound?
**A.** 10

**Q.** And the T/C (Mus musculus [3])?
**A.** 38 days

**Q.** And the T/C (Mus musculus [4])?
**A.** 5

**Q.** What about the “Average body weight change” value (Mus musculus [5]) of the same compound?
**A.** 12.31%

**Q.** What about the “Average body weight change” value (Mus musculus [6]) of the same compound?
**A.** 11.27%

**Q.** And the T/C (Mus musculus [7])?
**A.** 27 days

**Q.** And the “No. of mice surviving >6 months” value (Mus musculus [8])?
**A.** 3

**Q.** And the T/C (Mus musculus [9])?
**A.** 137%

**Q.** And the T/C (Mus musculus [10])?
**A.** 37 days

**Q.** What about the T/C (Mus musculus [11]) of the same compound?
**A.** 5

**Q.** And the “No. of mice surviving >6 months” value (Mus musculus [12])?
**A.** 6

**Q.** What about the T/C (Mus musculus [13]) of the same compound?
**A.** 5

**Q.** What about the T/C (Mus musculus [14]) of the same compound?
**A.** 152%

**Q.** And the T/C (Mus musculus [15])?
**A.** 8

**Q.** And the “Average body weight change” value (Mus musculus [16])?
**A.** 7.88%

**Q.** What about the T/C (Mus musculus [17]) of the same compound?
**A.** 41 days

**Q.** What about the “Average body weight change” value (Mus musculus [18]) of the same compound?
**A.** 9.96%

**Q.** And the “Average body weight change” value (Mus musculus [19])?
**A.** 15.1%

**Q.** What about the T/C (Mus musculus [20]) of the same compound?
**A.** 158%

**Q.** And the “No. of mice surviving >6 months” value (Mus musculus [21])?
**A.** 4

**Q.** And the T/C (Mus musculus [22])?
**A.** 8

**Q.** And the T/C (Mus musculus [23])?
**A.** 6

**Q.** And the “Average body weight change” value (Mus musculus [24])?
**A.** 11.62%

**Q.** And the T/C (Mus musculus [25])?
**A.** 36 days

**Q.** And the “No. of mice surviving >6 months” value (Mus musculus [26])?
**A.** 6

**Q.** What about the T/C (Mus musculus [27]) of the same compound?
**A.** 167%

**Q.** What about the T/C (Mus musculus [28]) of the same compound?
**A.** 139%

**Q.** What about the T/C (Mus musculus [29]) of the same compound?
**A.** 8

**Q.** And the “Average body weight change” value (Mus musculus [30])?
**A.** 2.65%

**Q.** And the T/C (Mus musculus [31])?
**A.** 7

**Q.** What about the T/C (Mus musculus [32]) of the same compound?
**A.** 41 days

**Q.** And the T/C (Mus musculus [33])?
**A.** 40 days

**Q.** What about the T/C (Mus musculus [34]) of the same compound?
**A.** 41 days

**Q.** What about the “No. of mice surviving >6 months” value (Mus musculus [35]) of the same compound?
**A.** 5

**Q.** What about the T/C (Mus musculus [36]) of the same compound?
**A.** 128%

**Q.** And the T/C (Mus musculus [37])?
**A.** 146%

**Q.** And the T/C (Mus musculus [38])?
**A.** 33 days

**Q.** And the T/C (Mus musculus [39])?
**A.** 157%

**Q.** What about the T/C (Mus musculus [40]) of the same compound?
**A.** 195%

**Q.** What about the T/C (Mus musculus [41]) of the same compound?
**A.** 8

**Q.** And the T/C (Mus musculus [42])?
**A.** 143%
